Measurements published in the RNAGym collection of RNA variant scans (doi:10.1126/science.aae0568).
Variants at the floor of the assay were thinned out.

B1: tRNA (parent)
chain: GUUCCGUUGGCGUAAUGGUAACGCGUCUCCCUCCUAAGGAGAAGACUGCGGGUUCGAGUCCCGUACGGAACG

Variants of: B1
Assay: yeast fitness relative to wild type (ratio to wild type); higher = fitter; tRNA-Arg(CCU), competitive growth, 37 C, YPD
How it was run: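 Gene amplicons from the start population and from each of six end populations were read by 100-nucleotide paired-end sequencing. Those end populations came from pooled Saccharomyces cerevisiae strains carrying tRNA-Arg(CCU) gene variants at the native locus, competed in YPD at 37°C for 24 hours. Fitness relative to wild type was worked out from changes in genotype frequencies. Genotypes needed ≥ 100 starting reads, and estimates < 0.5 were set to 0.5.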
For GUUCCAUUGGCGUAAUGGUAACGCGUCUCCGUCCUAAGGAGAAGACUGAGGGUUCGAGUCCCGUACGCAACG [G6A C31G C49A G68C], the yeast fitness was 0.536. GUUCCAUUGGCGUAAUGGUAACGCGUCUCCGUCCUAAGGAGAAGACUGCGGGUUUGAGUCCCGUACGGAACG [G6A C31G C55U] showed a yeast fitness of 0.537. For GUUCCAUUGGCGUAAUGGUAACGCGUCUCCGUCCUAAGGAAAAGACUGCGGGUUCGAGUCCCGUACGGAACG [G6A C31G G41A], the yeast fitness was ≤ 0.5. GUUCCAUUGGCGUAAUGGUAACGCGUCUCCUUCCUAAGGAGAAGACUGCGGGUUCGAGUCCCGUACGGAACG [G6A C31U] showed a yeast fitness of 0.933. In the case of GUUCCAUUGGCGUAAUGGUAACGCGUCUCCUUCCUAAGGAGAUGACUGCGGGUUAGAGUCCCGUACGGAACG [G6A C31U A43U C55A], the yeast fitness is reported as ≤ 0.5. With GUUCCAUUGGCGUAAUGGUAACGCGUCUCCUUCUUAAGGAGAAGACUGCGGAUUCGAGUCCCGUACGGAACG [G6A C31U C34U G52A] the yeast fitness was ≤ 0.5. For GUUCCAUUGGCGUAAUGGUAACGCGUCUCCUUCCUAAGGAGAAGAAUGCGGGUUCGUGUUCCGUACGGAACG [G6A C31U C46A A57U C60U], the yeast fitness was ≤ 0.5. For GUUCCAUUGGCGUAAUGGUAACGCGUCUCCUUCCUAAGGACUAGACUGCGGGUUCGAGUCCCGUAUGGAACG [G6A C31U G41C A42U C66U], the yeast fitness was ≤ 0.5. For GUUCCAUUGGCGUAAUGGUAACGCGUCUCCCUACUAAGGAGAAGACUGCGGGUUCGAGUCCCGUACGGAACG [G6A C33A], the yeast fitness was 0.686. In the case of GUUCCAUUGGCGUAAUGGUAACGCGUCUCCCUACUACGGAGAAGACUGCGGGUUCGAAUCCCGUAUUGAACG [G6A C33A A37C G58A C66U G67U], the yeast fitness is reported as ≤ 0.5. For GUUCCAUUGGCGUAAUGGUAACGCGUCUCCCUACUAAGGAGCAGACUGCGGGUUCGAGUCCCGUACGGAACG [G6A C33A A42C], the yeast fitness was 0.578. In the case of GUUCCAUUGGCGUAAUGGUAACGCGUCUCCCUACUAAGGAGAAGACUGCGGGUUCGAAUCCCGUCCAGAACG [G6A C33A G58A A65C G67A], the yeast fitness is reported as ≤ 0.5. For GUUCCAUUGGCGUAAUGGUAACGCGUCUCCCUGCUAAGGAGAUGACUGCGGGUUCGAGUCCCGUACGGAACG [G6A C33G A43U], the yeast fitness was 0.574. In the case of GUUCCAUUGGCGUAAUGGUAACGCGUCUCCCUGGUAAGGAGAAGACUGCGGGUUCGAGUCCCGUACGGAACG [G6A C33G C34G], the yeast fitness is reported as ≤ 0.5. With GUUCCAUUGGCGUAAUGGUAACGCGUCUCCCUGGUAAGGAGAUGACUGCGGGUUCGAGUCACGUACGGAACG [G6A C33G C34G A43U C61A] the yeast fitness was ≤ 0.5. GUUCCAUUGGCGUAAUGGUAACGCGUCUCCCUGGUAAGGAGAAGACUGCGGGUUCGAGUCACGUACGGAACG [G6A C33G C34G C61A] showed a yeast fitness of 0.548. With GUUCCAUUGGCGUAAUGGUAACGCGUCUCCCUGGUAAGGAAAAGACUGCGGGUUCGACUCCCGUACGGACCG [G6A C33G C34G G41A G58C A70C] the yeast fitness was 0.519. In the case of GUUCCAUUGGCGUAAUGGUAACGCGUCUCCCUUCUAAGGAGAGGACUGCGGGUUCGAGUCCCGUACGGAACG [G6A C33U A43G], the yeast fitness is reported as ≤ 0.5. With GUUCCAUUGGCGUAAUGGUAACGCGUCUCCCUUUUAAGGAGAAGACUGCGGGUUCGAGUCCGGUACGGAACG [G6A C33U C34U C62G] the yeast fitness was ≤ 0.5. With GUUCCAUUGGCGUAAUGGUAACGCGUCUCCCUUCUAAGGAGAAGACUGAGGGUUCGACUCCCGUACGGUACG [G6A C33U C49A G58C A69U] the yeast fitness was ≤ 0.5. GUUCCAUUGGCGUAAUGGUAACGCGUCUCCCUCAUAAGGAGAAGACUGCGGGUUCGAGUCCCGUACGGAACG [G6A C34A] showed a yeast fitness of 0.739. For GUUCCAUUGGCGUAAUGGUAACGCGUCUCCCUCAUACGGUGAAGACUGCGGGUUCGAGUCCCGUACGGAACG [G6A C34A A37C A40U], the yeast fitness was ≤ 0.5. In the case of GUUCCAUUGGCGUAAUGGUAACGCGUCUCCCUCAUAAGGUGAAGACUGCGGAUUCGAGUCCCGUUCGGACCG [G6A C34A A40U G52A A65U A70C], the yeast fitness is reported as ≤ 0.5. With GUUCCAUUGGCGUAAUGGUAACGCGUCUCCCUCAUAAGGAGAAGACUGCGGGUUCGACUCCCGUCCGGCACG [G6A C34A G58C A65C A69C] the yeast fitness was ≤ 0.5. Variant GUUCCAUUGGCGUAAUGGUAACGCGUCUCCCUCGUAAGGAGAAGACUGCGGGUUCGAGUCCCGUACGGAACG [G6A C34G] has a yeast fitness of 0.569. With GUUCCAUUGGCGUAAUGGUAACGCGUCUCCCUCGUAGGGAGAAGACUGCGGGUUCGGGUCCCGUACGGACCG [G6A C34G A37G A57G A70C] the yeast fitness was ≤ 0.5. In the case of GUUCCAUUGGCGUAAUGGUAACGCGUCUCCCUCGUAGGGAGAAGACUGCGGGUUCGAGUCCCGCACGGAACG [G6A C34G A37G U64C], the yeast fitness is reported as ≤ 0.5. In the case of GUUCCAUUGGCGUAAUGGUAACGCGUCUCCCUCGUAAGGAGAAGACUGCGGGUUCGAGUCGCGUACGGAACG [G6A C34G C61G], the yeast fitness is reported as 0.538. For GUUCCAUUGGCGUAAUGGUAACGCGUCUCCCUCGUAAGGAGAAGACUGCGGGUUCGAGUCCUGUACGAAACG [G6A C34G C62U G68A], the yeast fitness was ≤ 0.5. For GUUCCAUUGGCGUAAUGGUAACGCGUCUCCCUCGUAAGGAGAAGACUGCGGCUUCGAGUCCCGUUCGGAACG [G6A C34G G52C A65U], the yeast fitness was ≤ 0.5. In the case of GUUCCAUUGGCGUAAUGGUAACGCGUCUCCCUCUUAAGGAGAAGACUGCGGGUUCGAGUCCCGUCCGGAACG [G6A C34U A65C], the yeast fitness is reported as 0.54. In the case of GUUCCAUUGGCGUAAUGGUAACGCGUCUCCCUCUUAAGGAGAAGACUGCGGGUUCGAGUCCCGAACGGAACG [G6A C34U U64A], the yeast fitness is reported as ≤ 0.5. Variant GUUCCAUUGGCGUAAUGGUAACGCGUCUCCCUCCUAAGGAGAAGAGUGCGGGUUCGAGUCCCGUACGGAACG [G6A C46G] has a yeast fitness of 0.937. For GUUCCAUUGGCGUAAUGGUAACGCGUCUCCCUCCUAAGGAGAAGAGUGCGACUUCGAGUCCGGUAUGGAACG [G6A C46G G51A G52C C62G C66U], the yeast fitness was ≤ 0.5. In the case of GUUCCAUUGGCGUAAUGGUAACGCGUCUCCCUCCUAAGGAGAAGAUUGCGGGUUCGAGUCCCGUACGGAACG [G6A C46U], the yeast fitness is reported as 0.976. In the case of GUUCCAUUGGCGUAAUGGUAACGCGUCUCCCUCCUAAGGAGAAGAUUGCAGGUUCGAGUCGCGUACGGAACG [G6A C46U G50A C61G], the yeast fitness is reported as ≤ 0.5. For GUUCCAUUGGCGUAAUGGUAACGCGUCUCCCUCCUAAGGAGAAGACUGAGGGUUCGAGUCCCGUACGGAACG [G6A C49A], the yeast fitness was 0.625.
